Results taken from ChEMBL document CHEMBL1938298, “Synthesis and characterization of [¹²⁵I]2-iodo N-[(S)-{(S)-1-methylpiperidin-2-yl}(phenyl)methyl]3-trifluoromethyl-benzamide as novel imaging probe for glycine transporter 1” (Bioorg Med Chem, 2011).

Key:
[1] = biological target: T1, Sodium- and chloride-dependent glycine transporter 1 (Homo sapiens, UniProt P48067); experiment: Inhibition of GlyT1 in human JAR cells assessed as inhibition of [3H]glycine uptake preincubated for 1 mins measured after 2 hrs by liquid scintillation counting; assay type: cell-based
T1 sequence (P48067 whole entry): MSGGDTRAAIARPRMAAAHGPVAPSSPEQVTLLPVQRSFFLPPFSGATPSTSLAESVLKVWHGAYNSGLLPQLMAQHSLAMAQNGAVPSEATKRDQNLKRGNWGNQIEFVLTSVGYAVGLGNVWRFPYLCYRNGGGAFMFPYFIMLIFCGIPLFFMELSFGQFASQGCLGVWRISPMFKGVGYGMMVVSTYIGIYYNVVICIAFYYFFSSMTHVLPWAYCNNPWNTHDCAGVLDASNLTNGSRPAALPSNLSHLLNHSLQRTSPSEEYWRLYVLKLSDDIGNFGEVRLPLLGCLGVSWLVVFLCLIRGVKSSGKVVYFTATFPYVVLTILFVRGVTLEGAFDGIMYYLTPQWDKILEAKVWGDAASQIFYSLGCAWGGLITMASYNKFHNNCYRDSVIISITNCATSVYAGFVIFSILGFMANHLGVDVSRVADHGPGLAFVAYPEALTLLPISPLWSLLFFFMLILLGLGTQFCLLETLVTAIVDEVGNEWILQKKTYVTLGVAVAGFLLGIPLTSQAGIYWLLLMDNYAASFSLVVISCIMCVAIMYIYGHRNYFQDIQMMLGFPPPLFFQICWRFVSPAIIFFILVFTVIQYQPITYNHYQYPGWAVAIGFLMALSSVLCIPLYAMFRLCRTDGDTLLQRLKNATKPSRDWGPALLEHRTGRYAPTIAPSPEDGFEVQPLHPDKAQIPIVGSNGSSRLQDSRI
Outline: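 [3H]glycine (final 10 µM) was added for 2 h at room temperature; nonspecific uptake was defined with 10 mM glycine. Cells were lysed in NaOH and counted by liquid scintillation. IC50 values are from at least three measurements, mean ± SEM.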

[2] = biological target: T1, Sodium- and chloride-dependent glycine transporter 1; experiment: Inhibition of human GlyT1 expressed in CHO cells assessed as inhibition of [3H]glycine uptake preincubated for 1 mins measured after 2 hrs by liquid scintillation counting; assay type: cell-based

| IC50 [1] [nM] | IC50 [2] [nM] | SMILES |
| --- | --- | --- |
| 43 |  | O=C(N[C@@H](c1ccccc1)[C@@H]1CCCCN1)c1cccc(C(F)(F)F)c1I |
| 80.1 | 314 | O=C(N[C@@H](c1ccccc1)[C@@H]1CCCCN1)c1cccc(C(F)(F)F)c1Cl |
